Measurements from the EternaBench riboswitch data.

Test system: MS2 coat protein
Experiment: apparent Kd, MS2 coat protein; higher = weaker binding; RNA-MaP array; FMN 200 µM where present
Method in brief: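 Binding was read on Illumina sequencing-chip clusters where stalled E. coli RNA polymerase had transcribed each design. A titration of SNAP-549-labelled MS2 coat protein began at 0.7 or 1.5 nM and doubled to 3 µM, once without ligand and once with constant ligand, in 100 mM Tris-HCl pH 7.5, 80 mM KCl, 4 mM MgCl2, BSA, DTT, yeast tRNA and Tween-20. The apparent Kd is the median of filtered per-cluster binding-curve fits, based on green signal normalised to red-channel RNA signal and control-cluster median Fmax.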

[1] = designed as: OFF switch for flavin mononucleotide, no ligand
[2] = ligand present: flavin mononucleotide, designed as: OFF switch for flavin mononucleotide
[3] = designed as: ON switch for flavin mononucleotide, no ligand
[4] = ligand present: flavin mononucleotide, designed as: ON switch for flavin mononucleotide

Row | Sequence | apparent Kd [1] [nM] | apparent Kd [2] [nM] | apparent Kd [3] [nM] | apparent Kd [4] [nM]
1 | GAGCUAUGAGGAUAUGCAUAUAUGCGGUUUCGUGUGGUACUACAUGAGGAUCACCCAUGUAGAAGGCGUGGCAG | 16 | 17.5 |  | 
2 | AUUAUUUUCGAAGGAUAUGGAUACAUGAGGAUCACCCAUGUAUAAAAUGUGAUCAAUUAUAUGAUCCAGAAGGUCGUUGUUUAU | 80.8 | 257 |  | 
3 | GUCGGAAACGACAAAAGUAUGGAUCCAGAAGGCAUGACACAUGAGGAUCACCCAUGUCUAAGAUAUGAGGAUAUGGAUCCAUAC |  |  | 4.97 | 4.71
4 | GUAUCGUGAGGAUAUCAUGAUUGACUUUUGUUUUGUCAGCGUGAGAAGGCACAUGAGGAUCACCCAUGUGAUUA | 22.3 | 52.9 |  | 
5 | UCACGGGAUUGAGGAUAUAUAUUAAUUUUUACAAUAGAAGGCAAAUUGUUAGUUUUUUCACUAUACAUGAGGAUCACCCAUGUU | 27.4 | 25.1 |  | 
6 | CCGCUGUUAGGAUAUCUGAAGCUUCAAUGGAAGUCUUCAUUGGAGAAGGGACAUGAGGAUCACCCAUGUAGGGA | 192 | 253 |  | 
7 | CCGCGCUGUCGAGAGGAUAUGCGGUGAUGGACAUGAGGAUCACCCAUGUUAGCGAUAGCAUUACUGUAGAAGGCUCUACGGCGGC |  |  | 16.6 | 17.3
8 | AUUAUACAUGAGGAUCACCCAUGUAAUUAAUCUAGUAAGAUCUAGGAUAUCAGCUCGUUUAGAGCUGAGAAGGAGAUCACAUGU |  |  | 53.5 | 21
9 | GCGUUGAACGAGAAGGCCAAUACAUGAGGAUCACCCAUGUUAAGUUGUUUUGGAGGAUAUCGAACACAUUCAAUAUUGCAACGC | 6.06 | 5.65 |  | 
10 | AUUUUACAUGAGGAUCACCCAUGUUUUGGCGGGUCAGGAUAUAGAUCGGAUGAGUUCUGUCUAGAAGGGACAUGUU |  |  | 49.7 | 29.6
11 | GGCCUGUUAGGAUAUUAGUAGUAGUCAGAAUAGACUAUUACUGAGAAGGAACAUGAGGAUCACCCAUGUUGGCC | 16.5 | 19.3 |  | 
12 | UGGUACAUCGGAGGAUAUCGUGUGUAAACAUGAGGAUCACCCAUGUCGUACGAGAGUACGUAGAUCGAGAAGGCCGAUGUACCU |  |  | 17.2 | 14.7
13 | UAGCCUGUAGGAGUGGAAGCCGGUAGAAGGCAGCAUUGAUGGACCGACAUGAGGAUCACCCAUGUUGAGGAUAUACCGGGCACU | 39.3 | 247 |  | 
14 | ACGCUUUGGGAGAAGGUACGUUAAUUAUUUUCCACAUGAGGAUCACCCAUGUAAGGAUAUCCCGGCGUGAAAUAGGCUACAGCA | 6.71 | 8.08 |  | 
15 | AAAGCUGAAGGAUAUACUUGGAAAAAAAAAAAAAAAAAAAAACAUGAGGAUCACCCAUGUAGAAGGUCAGAUAA | 48.2 | 39.8 |  | 
16 | GAGCGGAUGUCAGGAUAUCGCCGCGUGAAAAGGCGAGAAGGGACAUGAGGAUCACCCAUGUACUCAUAGGGCCAGCUUGGGCUA | 9.71 | 29.1 |  | 
17 | CGAAGUCCGUAGAAGGGUGACAUGAGGAUCACCCAUGUGCGAGCGGAGGGAGUCAUCGGCUCGCCACAGGAUAUACGGAGCACG |  |  | 58.1 | 49.2
18 | GCCAUCGCAUGAGGAUAUGCUCCCGUUUCGGGAGCAGAAGGCAUGUCACAAGACAUGAGGAUCACCCAUGUAGUUAAGAUGGCA |  |  | 194 | 8.52
19 | GUCGGAAACGACAAAAGUAGCAUACGAGAAGGCUGAUCCAAGACAUGAGGAUCACCCAUGUAGUUAGAGGAUAUUGGAUGCUAC |  |  | 63.8 | 10.7
20 | AAGGAACAUGAGGAUCACCCAUGUGAGGAUAUGUGAGAAGGAUUUGAGAAGGAGAGGGACAGAAGGCACUAGGA | 46.9 | 41.8 |  | 
21 | GUGUACGAAGGAUAUACAUGAGGAUCACCCAUGUGAAUAAGAUAGAAUAAGAUAAAGUGUAGAAGGUCGAGUGU | 33 | 29.4 |  | 
22 | AAGAAGUGAGGAUAUGGCCGGGUCCCUGGGUUUGGACCCGGCCAGAAGGCACAUGAGGAUCACCCAUGUAAGAA | 24 | 46.3 |  | 
23 | AUUAAUAAGUAGAAGGACGGAGAGUAUGAAGUCGUAGGAUAUACAAUAGACAUGAGGAUCACCCAUGUAUGUUGGGUGUGAAUG | 376 | 254 |  | 
24 | GUGCCUUGGGAGAAGGUAUUAAGCAAAGCAAUAUAAGGAUAUUCAUACCGGAAACGGACAUGAGGAUCACCCAUGUGGCACAAA |  |  | 713 | 233
25 | GGUAUCCGGCAGGAUAUUGUGAGAAUCUGUAAGCGAGAAGGGCCAACAUGAGGAUCACCCAUGUACCAUUGAGA | 52.3 | 45.1 |  | 
26 | UUAUACGUUGAGGAUAUGCGAAUUAGUAUAGUUGCAGAAGGCGAUACAUGAGGAUCACCCAUGUUUAUGGGCAU | 194 | 341 |  | 
27 | CCUCCACAUGAGGAUCACCCAUGUCAGGAUAUCGUGUGUUUUUUUUCGGUCGUGCGUGCGAGAAGGGACGUCUU | 25.9 | 29.7 |  | 
28 | CAUUCCCGUCGAGGAUAUAUUAUAUGACAACAAACACAUACAUGAGGAUCACCCAUGUCCCAUGUAUAGAAGGCGACCUGCGUC |  |  | 46.6 | 99.3

Row | Sequence | apparent Kd [1] [nM] | apparent Kd [2] [nM] | apparent Kd [3] [nM] | apparent Kd [4] [nM]
29 | AAGUCGUGAGGAUAUACAUGCAUAUACAUUUAUGUAAAACUACAUGAGGAUCACCCAUGUAGAAGGCACGAAUA | 17.6 | 16.1 |  | 
30 | CCGGAAAUGGAGGAUAUCGUAUCGGAUACGAUACGAGAAGGCUAUACAUGAGGAUCACCCAUGUGUCCUACCGG | 12.6 | 20.1 |  | 
31 | CGAUGACAUAGUCAUCCGUAACGGACAUGAGGAUCACCCAUGUAGGAUAUGCUACUCAACGAGUAGCAGAAGGACAUGAGUCUU | 38.3 | 347 |  | 
32 | GCUGACGAUGUAGGAUAUCUCGACGAUAAGUCGAGAGAAGGACAUGAGGAUCACCCAUGUCUCCAAACGUCAGCGAGGAAACUC | 16.1 | 16.4 |  | 
33 | GGCCCGGGAGGAUAUACAUGAGGAUCACCCAUGUGCGGGCCCGGGAUCCCGGGCCCGUGUAGAAGGCCCGGGCC | 13.4 | 16.5 |  | 
34 | CGUUGAUUUAUUGGAUGAUAUGAUGAGGAUAUCAAUAUUUGUUACAUGAGGAUCACCCAUGUUAAUGAGAAGGCAUAAUUAACG |  |  | 8.49 | 7.96
35 | CGUAGGAUCCAGAAGGCAUGAAACAUGAGGAUCACCCAUGUGAAACACAUGAGGAUAUGGAUCCUACGAAAAGUGCGAAAGCAC |  |  | 4.32 | 4.48
36 | GGUCGGAAUUUCGACGGCCUGAGGGAGGAUAUACAAGGCCGGCGUCGCACAUGAGGAUCACCCAUGUAGAAGGCCCAAGGCCUG | 6 | 7.2 |  | 
37 | CGCUAUGACAUAGGAUAUUGGUACAUGAGGAUCACCCAUGUCAACCUUUAAGCAAAAUUUGUUGACAAGAAGGAUGUGGUAGCG |  |  | 11 | 7.71
38 | UGGUACAUCGGAGGAUAUCAUGUAAAUACAUGAGGAUCACCCAUGUCGAUGGAGACAUCGGAGAUUGAGAAGGCCGAUGUACCG |  |  | 166 | 8.66
39 | GAGUGACAUGAGGAUCACCCAUGUGAGGAUAUCGGACGGACCAAGUUAACAUCCGCCGCGAGAAGGCACAUCGG | 114 | 31.1 |  | 
40 | CCUAUGUGAGGAUAUCACUGGUCUGCUCACUAGAUGAUCAGUGAGAAGGCACAUGAGGAUCACCCAUGUCAGUG | 183 | 41.7 |  | 
41 | UCGUUAUAUGAAGGAUAUACUUAACAUGAGGAUCACCCAUGUGGUGUUGUGAGUGAGUGAGUUUAGUAGAAGGUCAAUUCUUUU | 212 | 214 |  | 
42 | GUGUACAGAGGAUAUACAUGAGCAUGGAAACAUGCAACUUCACAUGAGGAUCACCCAUGUAGAAGGCUGUACAC | 25.1 | 111 |  | 
43 | GUCAGCUCGUGAGGAUAUACAACAUUGCUUCGGCAGUGUAUUAAGAUCACAUGAGGAUCACCCAUGUAGAAGGCACGAGCUGAU | 14.1 | 243 |  | 
44 | AGAUCUACAGGAUAUACAUGAAAGAUCAUCAUGACCCUUCAACAUGAGGAUCACCCAUGUAGAAGGGUAGAUCA | 27.7 | 13.5 |  | 
45 | UAAGUCUAAUGAGGAUAUCGUUAUCAAAGAUAAUGAGAAGGCAUACAAUCAUGAGGACAUGAGGAUCACCCAUGUUGUGACCAU |  |  | 40.9 | 17.6
46 | UUUUAAUAAUAGAAGGAGGACUUCAUGAGGAUCACCCAUGUGUUAGUACUUAGGAUAUGUAAUAACAUGAGGAUCACCCAUGUC |  |  | 44 | 42.4
47 | UGCAUGCUAGGAUAUACGAAACAUUAGGGUUCUUUGUGUGAACAUGAGGAUCACCCAUGUAGAAGGAGCGUGCU | 151 | 38.5 |  | 
48 | UAUAAUCGAGGAUAUACAUGAGGAUCACCCAUGUGUUGCCGCGUGAUGUGUUUGUCAGGUAGAAGGCGAUUAUA | 200 | 43.8 |  | 
49 | GCACGGAUGGUAGGAUAUCAUUGCGAUUAGCUAUGAGAAGGACCACAUGAGGAUCACCCAUGUCCUCUAAUUAGCCUUCCGUGC | 179 | 297 |  | 
50 | GCCAUCGUAUGAGGAUAUGGCACCGAAACGGUGCCAGAAGGCAUGUCUAUAGACAUGAGGAUCACCCAUGUGUUAUCGAUGGCA |  |  | 146 | 14.8
51 | CCUUAACAUGAGGAUCACCCAUGUGAGGAUAUGAUGCAGCAGUGGUCUACGCUGUGCAUCAGAAGGUACAUGGU | 35.9 | 145 |  | 
52 | CCGUAGAGAGGAUAUACAUGAGGAUCACCCAUGUGACAUCGAACGAUGUCGCCUAGUCGUAGAAGGUUCAAACG | 25.4 | 24.8 |  | 
53 | CGCAAUAUACAGAAGGAGUUAUUGAGAGGUUUACUAGGAUAUGUUCACAUGAGGAUCACCCAUGUCAUAUGGUUUUUUAUUGCG | 13.6 | 11.4 |  | 
54 | CCGACCCAAGGAUAUUGUACUGCUGACAUGAGGAUCACCCAUGUAUGUUAACUCGGCCGACGAGAAGGUGGCGACA | 26.8 | 23.9 |  | 
55 | GUGGAGUACGUAGGAUAUGUAGGAUAUUCCUACAUGAGGAUCACCCAUGUUUACAUGGAAGAAGGACAGAAGGACGUGCUCCAG |  |  | 1430 | 14.3
